Reference: ChEMBL document CHEMBL1151470, “Pharmacokinetic interaction between fosamprenavir-ritonavir and rifabutin in healthy subjects” (Antimicrob Agents Chemother, 2008)

What was measured:
Homo sapiens [1] = test: Toxicity in human assessed as increase in neutrophile count at 300 mg, po QD; assay type: organism-based; settings: in vivo
Homo sapiens [2] = test: Toxicity in human assessed as diarrhea disorder at 150 mg, po QOD coadministered with 700 mg fosamprenavir and 100 mg ritonavir po BID; settings: in vivo
Homo sapiens [3] = test: AUC (0 to 48 hrs) in human assessed as dAc-RFB level at 150 mg, […] coadministered with 700 mg fosamprenavir and 100 mg ritonavir po BID; assay type: ADME, organism-based, Plasma; set-up: dose 150 mg, time < 48 hr, route oral; settings: in vivo
Summary of the method: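 Healthy volunteers received RFB 150 mg every other day with FPV-RTV 700/100 mg BID to steady state. Serial EDTA plasma was sampled on the last treatment day at predose and 0.5–24, 36 and 48 h, then stored at –20°C. AUC0-48 came from noncompartmental analysis (linear up/log-linear down trapezoidal) using actual elapsed sampling times.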

Homo sapiens [4] = test: Toxicity in human assessed as nervous system disorder at 300 mg, po QD; assay type: organism-based; settings: in vivo
Homo sapiens [5] = test: Toxicity in human assessed as insomnia at 300 mg, po QD; assay type: organism-based; settings: in vivo
Homo sapiens [6] = test: Toxicity in human assessed as myalgia at 150 mg, po QOD coadministered with 700 mg fosamprenavir and 100 mg ritonavir po BID; settings: in vivo
Homo sapiens [7] = test: Toxicity in human assessed as gastrointestinal disorder at 150 mg, po QOD coadministered with 700 mg fosamprenavir and 100 mg ritonavir po BID; settings: in vivo
Homo sapiens [8] = test: Toxicity in human assessed as renal and urinary disorder at 300 mg, po QD; assay type: organism-based, Urine; settings: in vivo
Homo sapiens [9] = test: Toxicity in human assessed as pain at 150 mg, […] with 700 mg fosamprenavir and 100 mg ritonavir po BID; assay type: organism-based; settings: in vivo
Homo sapiens [10] = test: Toxicity in human assessed as increase in ALT level at 150 mg, […] with 700 mg fosamprenavir and 100 mg ritonavir po BID; assay type: organism-based; settings: in vivo
Homo sapiens [11] = test: Toxicity in human assessed as skin and subcutaneous tissue disorder at 150 mg, […] with 700 mg fosamprenavir and 100 mg ritonavir po BID; assay type: organism-based; settings: in vivo
Homo sapiens [12] = test: Toxicity in human assessed as rash generalized at 150 mg, […] with 700 mg fosamprenavir and 100 mg ritonavir po BID; assay type: organism-based; settings: in vivo
Homo sapiens [13] = test: Toxicity in human assessed as blood and lymphatic system disorder at 150 mg, […] with 700 mg fosamprenavir and 100 mg ritonavir po BID; assay type: organism-based; settings: in vivo
Homo sapiens [14] = test: Toxicity in human assessed as fatigue at 150 mg, […] with 700 mg fosamprenavir and 100 mg ritonavir po BID; assay type: organism-based; settings: in vivo
clinical = settings: human, in vivo, po
Homo sapiens [15] = test: Toxicity in human assessed as decrease in neutrophile count at 300 mg, po QD; assay type: organism-based; set-up: scale not given: the % may be the effect or the level left; settings: in vivo
Homo sapiens [16] = test: Toxicity in human assessed as chills at 300 mg, po QD; assay type: organism-based; settings: in vivo
Homo sapiens [17] = test: Toxicity in human assessed as increase in ALT level at 300 mg, po QD; assay type: organism-based; settings: in vivo
Homo sapiens [18] = test: Toxicity in human assessed as insomnia at 150 mg, […] with 700 mg fosamprenavir and 100 mg ritonavir po BID; assay type: organism-based; settings: in vivo
Homo sapiens [19] = test: Toxicity in human assessed as general disorder at 150 mg, […] with 700 mg fosamprenavir and 100 mg ritonavir po BID; assay type: organism-based; settings: in vivo
Homo sapiens [20] = test: Toxicity in human assessed as headache at 150 mg, […] with 700 mg fosamprenavir and 100 mg ritonavir po BID; assay type: organism-based; settings: in vivo
Homo sapiens [21] = test: Toxicity in human assessed as thrombocytopenia at 150 mg, […] with 700 mg fosamprenavir and 100 mg ritonavir po BID; assay type: organism-based; settings: in vivo
Homo sapiens [22] = test: Toxicity in human assessed as fatigue at 300 mg, po QD; assay type: organism-based; settings: in vivo
Homo sapiens [23] = test: AUC (0 to 48 hrs) in human assessed as dAc-RFB level at 300 mg, po QD; assay type: ADME, organism-based, Plasma; set-up: dose 300 mg, time < 48 hr, route oral; settings: in vivo
Summary of the method: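 Volunteers took RFB 300 mg QD alone to steady state. Serial EDTA plasma was sampled on the last treatment day at predose and 0.5–24 h, then stored at –20°C. AUC0-24 came from noncompartmental analysis (linear up/log-linear down trapezoidal) using actual times, and was doubled to estimate AUC0-48.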

Homo sapiens [24] = test: Toxicity in human assessed as increase in neutrophile count at 150 mg, […] with 700 mg fosamprenavir and 100 mg ritonavir po BID; assay type: organism-based; settings: in vivo
Homo sapiens [25] = test: Toxicity in human assessed as diarrhea at 300 mg, po QD; assay type: organism-based; settings: in vivo
Homo sapiens [26] = test: Toxicity in human assessed as headache at 300 mg, po QD; assay type: organism-based; settings: in vivo

Compound `CO[C@H]1/C=C/O[C@@]2(C)Oc3c(C)c(O)c4c(c3C2=O)C2=NC3(CCN(CC(C)C)CC3)NC2=C(NC(=O)/C(C)=C\C=C\[C@H](C)[C@H](O)[C@@H](C)[C@@H](O)[C@@H](C)[C@H](OC(C)=O)[C@@H]1C)C4=O` [RIFABUTIN] has an Activity (Homo sapiens [1]) of 0%, an Activity (Homo sapiens [2]) of 4% and an AUC (Homo sapiens [3]) of 4600 ng·h/mL. It also gave an Activity (Homo sapiens [4]) of 35%, an Activity (Homo sapiens [5]) of 4% and an Activity (Homo sapiens [6]) of 4%. It also gave an Activity (Homo sapiens [7]) of 7%, an Activity (Homo sapiens [8]) of 59% and an Activity (Homo sapiens [9]) of 1%. For the same compound, the Activity (Homo sapiens [10]) was 5%, the Activity (Homo sapiens [11]) was 6% and the Activity (Homo sapiens [12]) was 2%. The Activity (Homo sapiens [13]) was 3%, the Activity (Homo sapiens [14]) was 4% and the Cmax (clinical) was 268 ng/mL. The Activity (Homo sapiens [15]) was 3%, the Activity (Homo sapiens [16]) was 0% and the Activity (Homo sapiens [17]) was 0%. It also gave an Activity (Homo sapiens [18]) of 1%, an Activity (Homo sapiens [19]) of 7% and an Activity (Homo sapiens [20]) of 45%. The Activity (Homo sapiens [21]) was 3%, the Activity (Homo sapiens [22]) was 0% and the AUC (Homo sapiens [23]) was 411 ng·h/mL. It also gave an Activity (Homo sapiens [24]) of 3%, an Activity (Homo sapiens [25]) of 0% and an Activity (Homo sapiens [26]) of 35%.
